The results in this text go back to ChEMBL document CHEMBL1138355, “Amine-guanidine switch: a promising approach to improve DNA binding and antiproliferative activities” (J Med Chem, 2007).

Active and inactive are the calls of the source. The rule behind the calls is not given here.

Test [1] relates to SK-BR-3. The test is described as follows: Antiproliferative activity against human SKBR3 cells after 72 hrs. As to conditions: SK-BR-3, 72 h. Type of test: functional, cell-based. The gist of the method: (§1)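 Cells grown in DMEM with 10% calf serum and 1 mM pyruvate, seeded at 5000 cells/well, left 24 h, then given increasing concentrations from DMSO stock in triplicate (DMSO-only controls) for 72 h. CellTiter 96 aqueous one-solution reagent added for 3 h at 37 °C, A540 read. IC50 taken as the concentration halving cell number versus controls, from triplicate means.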

Test [2] concerns DNA. Nature of the test: Binding affinity to calf […] DNA assessed as thermal stability in cacodylate buffer at 12 uM. Format: nucleic-acid assay.
Test [3] has as its system DNA. Nature of the test: Binding affinity to calf thymus DNA assessed as thermal stability in BPE buffer at 2 uM. Format: nucleic-acid assay. As to conditions: Bos taurus.
Test [4] addresses T1, Caspase-3 (Homo sapiens) (UniProt P42574).
T1 sequence (whole entry): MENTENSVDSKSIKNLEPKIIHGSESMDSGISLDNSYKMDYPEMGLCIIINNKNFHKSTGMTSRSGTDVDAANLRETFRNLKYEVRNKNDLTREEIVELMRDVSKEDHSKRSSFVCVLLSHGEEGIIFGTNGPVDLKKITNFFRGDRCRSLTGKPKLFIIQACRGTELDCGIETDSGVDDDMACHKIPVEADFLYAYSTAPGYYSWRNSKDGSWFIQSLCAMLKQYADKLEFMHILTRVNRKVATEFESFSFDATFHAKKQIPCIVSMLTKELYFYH
The test is described as follows: Increase in caspase 3 activation in human SKBR3 cells at 20 uM after 24 hrs. Format: cell-based. The conditions noted are these: SK-BR-3. Summed up:
(§2)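 SKBR3 cells seeded at 10^4 per well and exposed to compounds at 20 µM for 24 h. Controls run with and without 0.2% DMSO. Caspase-3/7 activity measured in homogeneous lysates with Caspase-Glo 3/7 reagent as luciferase luminescence.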

Test [5] concerns DNA. The test is described as follows: Binding affinity to calf […] DNA assessed as thermal stability in cacodylate buffer containing 0.1 M NaCl at 12 uM. Type of test: nucleic-acid assay.
The target in test [6] is T2, Caspase-7 (Homo sapiens) (UniProt P55210).
T2 sequence (whole entry): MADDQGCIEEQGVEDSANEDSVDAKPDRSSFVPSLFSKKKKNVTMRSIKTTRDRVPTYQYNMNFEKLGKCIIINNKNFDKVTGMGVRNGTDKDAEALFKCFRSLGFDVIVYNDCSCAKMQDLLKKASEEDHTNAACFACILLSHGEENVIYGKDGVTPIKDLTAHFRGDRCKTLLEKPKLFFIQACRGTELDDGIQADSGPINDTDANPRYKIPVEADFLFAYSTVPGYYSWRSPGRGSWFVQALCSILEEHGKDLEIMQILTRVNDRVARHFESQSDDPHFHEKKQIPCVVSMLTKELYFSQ
Nature of the test: Increase in caspase 7 activation in human SKBR3 cells at 20 uM after 24 hrs. Format: cell-based. The conditions noted are these: SK-BR-3. The gist of the method:
as §2

Test [7] relates to HT-29. Nature of the test: Antiproliferative activity against human HT29 cells after 72 hrs. Type of test: functional, cell-based. The conditions noted are these: HT-29, 72 h. The gist of the method:
as §1

In test [8] the test system is PC-3. The test is described as follows: Antiproliferative activity against human PC3 cells after 72 hrs. Format: functional, cell-based. As to conditions: PC-3, 72 h.
In test [9] the test system is T47D. Nature of the test: Antiproliferative activity against human T47D cells after 72 hrs. Type of test: functional, cell-based. Summed up: as §1
The test system of test [10] is LNCaP. The test is described as follows: Antiproliferative activity against human LnCAP cells after 72 hrs. Type of test: functional, cell-based.
For test [11], the system named is BT-474. The test is described as follows: Antiproliferative activity against human BT474 cells after 72 hrs. The conditions noted are these: BT-474, 72 h. Type of test: functional, cell-based.
The subject of test [12] is BT-474. The test is described as follows: Antitumor activity against human BT474 cells xenografted in gamma C null NOG/SCID mouse assessed as reduction in tumor volume at 60 mg/kg, ip after 44 days. The conditions noted are these: route intraperitoneal. Format: functional. Further details: scale not given: the % may be the effect or the level left. The gist of the method:
(§3)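 5 × 10^6 BT474 cells in Matrigel injected subcutaneously into the mammary gland of NOG/SCID mice. Once xenografts were established (10–15 days), mice got intraperitoneal doses in 0.9% NaCl every 3 days; controls got vehicle on the same schedule. Tumours measured by caliper, volume = 0.52(length × width²), five mice per group, percent volume change at day 44.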
(In general: In xenograft studies the graft and the host belong to different species.)

The test system of test [13] is BT-474. Nature of the test: Antitumor activity against human BT474 cells xenografted gamma C null NOG/SCID mouse assessed as reduction in tumor volume at 20 mg/kg, ip after 44 days. Type of test: functional. Also on record: scale not given: the % may be the effect or the level left. The conditions noted are these: route intraperitoneal. Summed up: as §3

Broadly, the IC50 is the midpoint of a concentration-inhibition curve. For orientation: ΔTm means the change in melting temperature against a reference sample. For `NCc1c2ccccc2cc2ccccc12`, it took 25.5 µM to reach half-maximal inhibition in test [1] (IC50). In addition, the ΔTm came to 9 °C in test [2], 3 °C in [3] and 1 °C in test [5]. Besides, the result in test [4] and in test [6] was inactive.

Consider `N=C(N)NCc1ccc2c(c1)Cc1ccccc1-2`, for which the IC50 in test [1] was 15.7 µM; in test [7] it was 32.4 µM; in [8], 24 µM; in [9], 6.9 µM; in test [10], 27.5 µM; in [11], 19.1 µM. Further, the ΔTm is 1 °C in test [2], 0 °C in test [3] and 0 °C in test [5].

In the case of `N=C(N)NCCCNCCCCNCCCNCc1ccc2ccc3cccc4ccc1c2c34`, the IC50 in test [1] came to 25.3 µM; in [9] it was 8 µM; in test [11], 34.6 µM. The values for the ΔTm in test [2] and in [5] were 39.1 °C and 16 °C, respectively. In [3], the Tm is > 100 °C. For the same molecule, the outcome in [4] and in [6] was inactive.

For the molecule `NCc1ccccc1` [BENZYLAMINE], the IC50 in test [1] is > 40 µM. Besides, the ΔTm in test [2] was 0.1 °C; in [3], 0 °C; in [5] it was 0 °C. Also, the outcome in test [4] and in test [6] was inactive.

Take `N=C(N)NCc1c2ccccc2cc2ccccc12`: the 50% inhibitory concentration (IC50) is 1.9 µM in test [1]; > 100 µM in test [7]; 10 µM in test [8]; 29.5 µM in [9]; 3.5 µM in [10]; 19.1 µM in [11]. Further, the results for the ΔTm in [2], in test [3] and in test [5] were 15 °C, 6.1 °C and 4 °C, respectively. For the same molecule, the result in [4] and in test [6] was Active.

Regarding `N=C(N)NCCCCNCc1ccc2ccc3cccc4ccc1c2c34`, the values for the Activity in test [12] and in test [13] were 73% and 32%, respectively. The IC50 in [1] amounted to 1.9 µM; in test [7], 30.9 µM; in test [8], 7.9 µM; in test [9], 2.2 µM; in test [10] it was 9.3 µM; in test [11], 16.2 µM. Further, the ΔTm is 34.2 °C in test [2] and 12 °C in test [5]. Further, the Tm in [3] is > 100 °C. Also, the result in test [4] and in test [6] was Active.

On to `NCc1ccc2c(c1)Cc1ccccc1-2`, for which the IC50 in [1] is > 40 µM. Moreover, the shift in melting temperature (ΔTm) was 0.1 °C in [2], 1 °C in test [3] and 0 °C in [5]. Also, the result in test [4] and in test [6] was inactive.

For the molecule `N=C(N)NCc1ccc2ccc3cccc4ccc1c2c34`, the IC50 in test [1] stood at 11 µM; in test [7], 39.8 µM; in test [8] it was 43.7 µM; in test [9], 43.7 µM; in [10], 93.3 µM; in test [11], 33.9 µM. Further, the ΔTm stood at 19 °C in test [2], 8.1 °C in test [3] and 6 °C in test [5].

Turning to `NCCCCNCc1ccc2ccc3cccc4ccc1c2c34`, in test [1], half-maximal inhibition (IC50) was put at 4.2 µM. For the same molecule, the ΔTm in test [2] was 32.1 °C; in [3] it was 20.2 °C; in test [5], 10 °C.

`NCCCCNCc1c2ccccc2cc2ccccc12` had an IC50 in [1] of 3.3 µM. The results for the ΔTm in test [2], in test [3] and in test [5] were 26 °C, 13.1 °C and 8 °C, respectively.

In test [1], `NCc1ccc2ccc3cccc4ccc1c2c34` came in with an IC50 of 12 µM. Also, the results for the ΔTm in [2], in [3] and in [5] were 15 °C, 5 °C and 3 °C, respectively.

Consider `NCc1cccs1`, for which the concentration for half-maximal inhibition (IC50) in test [1] is > 40 µM. In addition, the ΔTm in test [2] amounted to 0 °C; in [3], 0.1 °C; in test [5], 0 °C.

`N=C(N)NCc1cccs1`: the IC50 in test [1] is > 40 µM; in [7], > 100 µM; in [8] it was > 100 µM; in test [9], 85.1 µM; in test [10] it was 64.6 µM; in test [11], 95.5 µM. Further, the ΔTm in test [2] turned out to be 0 °C; in test [3], 0.1 °C; in [5], 0 °C.

As to `CCBr`, the ΔTm worked out at 21 °C in test [2], 8.1 °C in test [3] and 5 °C in test [5].

Take `N=C(N)NCCCCNCc1c2ccccc2cc2ccccc12`: the IC50 in test [1] stood at 2.3 µM; in test [7] it was 79.4 µM; in test [8] it was 13.8 µM; in test [9] it was 30.9 µM; in [10], 28.2 µM; in test [11], 14.5 µM. For the same molecule, the values for the ΔTm in test [2], in test [3] and in [5] were 28.1 °C, 15.1 °C and 9 °C, respectively.

Consider `CN1CCN(c2ccc3[nH]c(-c4ccc5[nH]c(-c6ccc(O)cc6)nc5c4)nc3c2)CC1`, for which the ΔTm stood at 25.1 °C in test [2], 9 °C in test [3] and 12 °C in test [5].

Take `N=C(N)NCCCCCCNCc1ccc2ccc3cccc4ccc1c2c34`: the IC50 in test [1] stood at 4.8 µM; in test [9] it was 2.2 µM; in test [11], 29.2 µM. The ΔTm in test [2] was found to be 34.1 °C; in [5] it was 12 °C. In addition, the Tm in test [3] is > 100 °C.

`N=C(N)NCc1ccccc1`: the IC50 in [1] is > 40 µM; in [7] it was > 100 µM; in [8], > 100 µM; in [9], 83.2 µM; in test [10], 43.7 µM; in test [11] it was 47.9 µM. Also, the results for the ΔTm in test [2], in test [3] and in test [5] were 0.1 °C, 0.1 °C and 0 °C, respectively. For the same molecule, the outcome in [4] and in test [6] was inactive.
